Activity calls are given as the source filed them. No cut-off for these calls is given here.

The subject of data set [1] is Leishmania amazonensis. The data set is described as follows: Antileishmanial activity against intracellular amastigotes of Leishmania amazonensis MHOM/BR/75/LTB0016 infected in Swiss mouse peritoneal macrophages assessed as inhibition of infection index after 72 hrs by light microscopic analysis. The data set is classed as functional, organism-based. In short, it runs like this:
(§1)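 Peritoneal macrophages from Swiss mice (6−8 weeks), plated in RPMI at 2 × 10^6 cells/mL, infected with L. amazonensis promastigotes (MOI 3.0) for 3 h at 37 °C, 5% CO2; free parasites washed off. Infected cells incubated with compound (3, 6, and 12 μM) or PBS vehicle for 72 h. Light microscopy, ≥200 cells per coverslip in duplicate. Infection index = % infected macrophages × amastigotes/total macrophages. IC50 by logarithmic regression. Three independent experiments; pentamidine (12 μM) reference.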

Data set [2] relates to Leishmania amazonensis. The data set is described as follows: Antileishmanial activity against stationary-phase promastigotes of Leishmania amazonensis MHOM/BR/75/LTB0016 infected in BALB/c mouse assessed as reduction of parasite burden at 30 mg/kg, po administered 5 times per week. On the set-up: dose 30 mg/kg. The data set is classed as functional, organism-based. The essentials:
(§2)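 BALB/c mice (five per group, specific pathogen-free) infected intradermally in the right ear with 2 × 106 L. amazonensis promastigotes. Compound diluted in PBS, given orally at 30 mg/kg/day once daily, five times a week, until day 52. Controls received oral sterile PBS. Meglumine antimoniate 30 mg/kg/day ip served as positive control. Lesions measured twice weekly by dial caliper. Parasite load from excised, weighed, minced ears by limiting dilution in Schneider's medium with 10% FCS; growth read after 7 days at 26 °C. n = 5 ears.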

Data set [3] has as its system Mus musculus. The data set is described as follows: Toxicity in stationary-phase promastigotes of Leishmania amazonensis MHOM/BR/75/LTB0016 infected BALB/c mouse assessed as serum alanine aminotransferase level at 30 mg/kg, po administered 5 times per week. On the set-up: dose 30 mg/kg, route oral. The data set is classed as organism-based. The note with it: in vivo. In short, it runs like this:
(§3)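 Infected BALB/c mice (2 × 10^6 promastigotes intradermally, ear) were dosed orally at 30 mg/kg/day in PBS, once daily, five times a week, to day 52. The PBS-treated group served as control. Serum was collected at euthanasia, and ALT, AST and creatinine were measured with colorimetric kits. n = 5.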

The subject of data set [4] is Mus musculus. The data set is described as follows: Toxicity in stationary-phase promastigotes of Leishmania amazonensis MHOM/BR/75/LTB0016 infected BALB/c mouse assessed as serum aspartate aminotransferase level at 30 mg/kg, po administered 5 times per week. On the set-up: dose 30 mg/kg, route oral. The note with it: in vivo. It is filed as organism-based. The essentials:
as §3

Data set [5] has as its system Leishmania amazonensis. The data set is described as follows: Antileishmanial activity against stationary-phase promastigotes of Leishmania amazonensis MHOM/BR/75/LTB0016 infected in BALB/c mouse assessed as reduction of lesion size at 30 mg/kg, po administered 5 times per week. On the set-up: dose 30 mg/kg. It is filed as functional, organism-based. In short, it runs like this: as §2

The nature of data set [6]: Cytotoxicity against Swiss mouse peritoneal macrophages after 72 hrs by Alamar blue assay. The data set is classed as cell-based. The note with it: Peritoneal macrophage cell. The essentials:
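Swiss mouse peritoneal macrophages (2 × 10^6 cells/mL) adhered 1 h at 37 °C, 5% CO2; nonadherent cells washed off. Exposed to compound (3 to 3000 μM) for 72 h, washed, then AlamarBlue (10% v/v) for 12 h at 37 °C. Absorbance read at 570 nm. IC50 by logarithmic regression. 0.1% Triton X-100 lysis as positive control; PBS vehicle control; three independent experiments.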

A short description of data set [7]: Selectivity index, ratio of IC50 for Swiss mouse peritoneal macrophages to IC50 for intracellular amastigotes of Leishmania amazonensis MHOM/BR/75/LTB0016. In short, it runs like this: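 Ratio of the macrophage IC50 (AlamarBlue, 72 h) to the intracellular amastigote IC50 (infection index, 72 h).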
The test system of data set [8] is Mus musculus. The data set is described as follows: Toxicity in stationary-phase promastigotes of Leishmania amazonensis MHOM/BR/75/LTB0016 infected BALB/c mouse assessed as serum creatinine level at 30 mg/kg, po administered 5 times per week. The data set is classed as organism-based. On the set-up: dose 30 mg/kg, route oral. The note with it: in vivo. The essentials:
as §3

Data set [9] has as its system Leishmania amazonensis. The data set is described as follows: Antileishmanial activity against intracellular amastigotes of Leishmania amazonensis MHOM/BR/75/LTB0016 infected in Swiss mouse peritoneal macrophages assessed as growth inhibition at 12 uM after 72 hrs. The data set is classed as functional. The note with it: MHOM/BR/75/LTB0016, 72 h, read-out: GI. In short, it runs like this: as §1

The nature of data set [10]: Selectivity index, ratio of CC50 for Balb/c mouse peritoneal macrophages to IC50 for promastigotes of Leishmania amazonensis IFLA/BR/1967/PH-8. The data set is classed as functional.

Regarding `O=C(O[C@@H]1Cc2c(O)cc(O)cc2O[C@@H]1c1cc(O)c(O)c(O)c1)c1cc(O)c(O)c(O)c1` [EPIGALOCATECHIN GALLATE], in [1], the inhibition entry was “Dose-dependent effect”. The IC50 was 1600 nM in data set [1] (MHOM/BR/75/LTB0016, 72 h) and 436 µM in [6]. Further, the outcome in data set [2] and in [5] was Active. In addition, the Activity result in data set [3], in data set [4] and in data set [8] was “Non-toxic” throughout. In addition, the “Ratio IC50” value in data set [7] stood at 129.4. For the same molecule, the inhibition of growth at 12 µM in [9] was 83.6%.
On to `CCCCCCCCCCCCCCCCOP(=O)([O-])OCC[N+](C)(C)C` [MILTEFOSINE], for which the “Ratio CC50/IC50” value in [10] turned out to be 28.9.
